Screening results: PubChem, several laboratories
An excerpt weighted towards active compounds, which were near 0.99% of everything screened.
GSK3 alpha inh: blockers of GSK3A enzyme activity – biochemical, luminescence, cell-free homogeneous, HTS, primary screen | Glycogen synthase kinase-3 alpha (Homo sapiens), P49840 | GSK-3 alpha kinase, ADP-Glo luminescence, 60 min | inhibition, % at 10 µM | hit rate 0.1% among 320,000 | AID 2650, 2010;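 active = more than half of replicates show inhibition above 20%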;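 note: GST-tagged GSK-3 alpha with peptide substrate and 25 µM ATP; 0% = DMSO neutral wells and 100% = GW8510 positive control wells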
Target sequence (P49840 whole entry, looked up): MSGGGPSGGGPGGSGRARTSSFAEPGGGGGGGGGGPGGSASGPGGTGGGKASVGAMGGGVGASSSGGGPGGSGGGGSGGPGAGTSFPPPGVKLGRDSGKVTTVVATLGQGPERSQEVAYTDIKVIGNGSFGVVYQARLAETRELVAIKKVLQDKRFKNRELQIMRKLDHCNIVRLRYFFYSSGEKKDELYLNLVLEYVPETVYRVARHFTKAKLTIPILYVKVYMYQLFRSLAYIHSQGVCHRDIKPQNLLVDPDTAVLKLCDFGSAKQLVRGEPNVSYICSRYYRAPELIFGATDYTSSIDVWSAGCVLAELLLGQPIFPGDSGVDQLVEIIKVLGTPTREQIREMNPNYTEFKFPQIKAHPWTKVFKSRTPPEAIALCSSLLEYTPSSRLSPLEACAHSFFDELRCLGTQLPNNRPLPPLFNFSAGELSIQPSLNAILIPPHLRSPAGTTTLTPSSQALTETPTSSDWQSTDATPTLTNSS
Dyrk1A ADPGlo: rat Dyrk1A kinase inhibitors, primary screen, biochemical, single point, plate reader. hit rate 0.43% among 310,000. inhibition, % at 12.5 µM. AID 504441, 2011. ADP-Glo luminescence, NFATc1 peptide. Dual specificity tyrosine-phosphorylation-regulated kinase 1A (Rattus norvegicus), Q63470; in the data active = inhibition above about 50%;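 note: plate controls were vehicle with enzyme for no effect and no enzyme for full effect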
Arr AP2 block: inhibitors of beta-arrestin/AP2 binding, primary screen, biochemical, GPCR trafficking, flow cytometry. beta-arrestin 1 C-terminal peptide binding to AP2 beta2-adaptin appendage (human). FITC-arrestin peptide / GST-AP2 beads; AP2 beta2 appendage carries R879A mutation. inhibition, % at 10 µM. hit rate 0.31% among 340,000. AID 504490, 2011;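 active = inhibition above a set limit, near 3 SD of compounds lacking own fluorescence, cut at about 54% in these data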;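 note: plate controls were DMSO wells for no effect and 5 µM unlabelled arrestin peptide for full effect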
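System: GST-AP2 R879A glutathione beads | Also added: FITC-arrestin peptide, 50 nM | Times: 12 min plus 1 h, RT | Signal: Bead flow cytometry, FITC channel | Buffer or medium: PBS with 0.05% Tween 20 and 0.1% BSA | Read-out basis: Percent drop in bead-associated FITC signal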
Rin1 Abl inh: inhibitors of Rin1-Abl protein binding, primary screen, biochemical, TR-FRET; Tyrosine-protein kinase ABL1 (Homo sapiens) + Ras and Rab interactor 1 (Homo sapiens), …; inhibition, % at 7.35 µM; hit rate 0.4% among 360,000; in the data active = inhibition above about 5%, passing the limit was not always enough
STK33 inh: inhibitors of purified STK33 kinase, primary screen, biochemical, ADP-Glo luminescence, homogeneous, cell-free | Serine/threonine-protein kinase 33 (Homo sapiens), Q9BYT3 | MBP phosphorylation | inhibition, % at 10 µM | hit rate 0.073% among 320,000 | AID 2661, 2010;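 active = inhibition at or above 25%, using the most active replicate where run in duplicate; inactive = inhibition below 25%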
GSK3B inh: human GSK3beta kinase inhibitors, primary screen, biochemical, cell-free homogeneous, HTS | AID 2097, 2009 | GST-GSK3beta kinase, ADP-Glo luminescence, 60 min; stronger effect = lower value | hit rate 0.038% among 300,000 | Glycogen synthase kinase-3 beta (Homo sapiens), P49841 | activity score (negative = inhibition), % at 10 µM;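 active = more than half of replicate wells score below -50%, meaning over 50% inhibition versus plate controls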;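 note: 0% = median DMSO wells and -100% = median GW8510 positive control wells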
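Assay system: GST-tagged human GSK3beta kinase, cell-free; Input: 1.6 ng GSK3beta; Medium: Tris/MgCl2 kinase buffer; Timing: 60 min enzyme reaction, room temperature; Signal: ADP-Glo luminescence quantifying ADP generated by kinase; Evaluation: score relative to plate controls; Benchmarks: DMSO neutral wells and GW8510 at 20 µM as positive.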
Rin1-Abl confirm: Rin1-Abl binding inhibitor retest, confirmation, biochemical, TR-FRET | shares compounds with Rin1 Abl inh | purified proteins | inhibition, % at 7.35 µM | hit rate 49% among 1,300 | AID 602124, 2011
GFP quench-1: GFP fluorescence inhibitors and quenchers, artefact control for Rin1-Abl interaction inhibitor project, biochemical; shares compounds with Rin1 Abl inh; inhibitors/quenchers counterscreen; inhibition, % at 6.75 µM; hit rate 8.5% among 1,300;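 note: ABL1-eGFP fusion protein alone without its partner RIN1-SBP; 0% = protein with vehicle and 100% = wells lacking protein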
GFP quench dose: GFP fluorescence inhibitors and quenchers, dose response, artefact control for Rin1-Abl interaction inhibitor project, biochemical. AID 602182, 2012. 230 tested, under 10 active. GFP fluorescence interference/quenching counterscreen. IC50, µM. shares compounds with Rin1 Abl inh; call rule not given here;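 note: ABL1-eGFP fusion protein alone without its RIN1 binding partner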
GFP quench-2: GFP fluorescence inhibitors and quenchers, late-stage follow-up, artefact control for Rin1-Abl interaction inhibitor project, biochemical, dose response; shares compounds with Rin1 Abl inh; GFP fluorescence quenching counterscreen; IC50, µM; 25 tested, under 10 active; call rule not given here
The depositor's hits bear a star; / = no result shown. Cut-off read from the data, not from the text of the source, unless noted: active = inhibition above about 6.5%; inactive = the rest.

SMILES	GSK3 alpha inh	Dyrk1A ADPGlo	Arr AP2 block	Rin1 Abl inh	STK33 inh	GSK3B inh	Rin1-Abl confirm	GFP quench-1	others
CCN1CCN(Cc2oc(CO)cc(=O)c2O)CC1	-3	-6	1	5.0*	-1	-1	1	-1
O=C(COC(=O)c1cc[n+]([O-])cc1)Nc1ccc(SC(F)F)cc1	1	-6	34	-1	-1	1	/	/
COc1ccc(N(C(=O)c2snc(C(N)=O)c2N)C(C(=O)NC2CCCCC2)c2ccc(F)cc2)c(OC)c1 (configuration not stated)	2	0	27	3	-1	-2	/	/
O=C(Cc1c(F)cccc1Cl)NNC(=O)Nc1ccc2c(c1)OCO2	2	-5	27	14*	-1	3	1	1
COc1ccc(S(=O)(=O)N2CCCC2)c(Cl)c1Cl	0	0	-1	9.9*	0	1	-1	-1
CCOC(=O)c1c(C)n(C(=O)c2ccco2)c(=O)n1C(=O)c1ccco1	-4	-2	2	36*	1	-1	35*	-1	GFP quench dose=>67
N=C1/C(=C\c2ccc(SCc3ccccc3)o2)C(=O)N=C2SC(CC(=O)N3CCOCC3)=NN12	-3	-5	4	-7	-1	0	/	/
O=C(O)C(=O)Nc1nc(-c2ccc3c(c2)OCCO3)cs1	6	-6	-16	-1	1	3	/	/
Cc1ccccc1CN1CC2=C(CCN(Cc3ccccc3)C2=O)N2CCN=C12	/	/	/	-2	/	/	/	/
CC1=C(C(=O)N(C)C)CC(CC(=O)NCCc2ccccn2)C(=O)N1Cc1ccc(F)cc1 (configuration not stated)	/	/	/	-1	/	/	/	/
COc1ccc(/C=N/NC(=O)COc2ccc(Cl)cc2Cl)cc1Cn1nc(C)cc1C	5	-16	10	9.4*	-2	11	1	1
Clc1ccc(-c2nnc3sc(Cc4cccs4)nn23)cc1	/	12	5	2	-3	1	/	/
NC(=O)[C@@H]1CCCN1C(=O)c1cc(COc2ccc3c(c2)CCCC3)on1	-3	1	25	6.1*	1	1	0	1
Cc1[nH][nH]c(=O)c1C(c1c(C)[nH][nH]c1=O)c1cn(Cc2ccc(Cl)c(Cl)c2)c2ccccc12	0	/	-11	14*	1	2	0	3
COc1ccc(CCC(=O)Nc2c(-c3ccc(N(C)C)cc3)[nH][nH]c2=O)cc1	/	/	/	32*	/	/	40*	-2	GFP quench dose=>68
[O-]C(=C(C(=S)Nc1cccc2ccccc12)[n+]1cccc(CO)c1)c1ccc(Cl)s1	/	-3	21	13*	/	/	0	0
COc1ccccc1-c1nc(-c2ccccn2)no1	11	31	2	1	15	-9	/	/
Cc1ccc(NC2CCCN(C(=O)CN3C(=O)c4ccccc4C3=O)C2)cc1C (configuration not stated)	0	-8	24	9.8*	-1	1	0	0
Cc1ccc(-c2nn[nH]n2)cc1	1	27	-4	-3	/	0	/	/
O=C(Cc1ccc(NC(=O)C2CCN(C(=O)c3ccccc3)CC2)cc1)Nc1ccc(C(=O)N2CCOCC2)cc1	/	/	-8	36*	/	/	37*	0	GFP quench dose=>68;GFP quench-2=>68
CCCn1nc(C(=O)N(C)CC(=O)Nc2ccc(OCC)c(OCC)c2)c2ccccc2c1=O	-7	1	25	21*	0	/	34*	1	GFP quench dose=>68
CCCS(=O)(=O)NC(=O)C1(C)CCCN(C(=O)c2ccco2)C1 (configuration not stated)	/	/	/	-4	/	/	/	/
CN1C=CC(=C2C(=O)c3ccccc3C2=O)C=C1	/	/	/	/	/	1	/	/
Cc1csc(SCC(=O)Nc2ccc(S(=O)(=O)N3CCCC3)cc2)n1	-6	-1	0	1	-1	-4	/	/
Cc1ccc(NC(=O)CSc2nnc3n2CCCCC3)cc1	-1	0	6	6.0*	0	-3	0	-2
SMILES	GSK3 alpha inh	Dyrk1A ADPGlo	Arr AP2 block	Rin1 Abl inh	STK33 inh	GSK3B inh	Rin1-Abl confirm	GFP quench-1	others
CC(=O)Nc1cc(OC(C)=O)c2nonc2c1OC(C)=O	68*	/	2	16*	2	/	0	5
CCOc1ccccc1C(=O)Nc1cc(=O)n(C)c(=O)n1C	-3	2	4	3	0	-3	/	/
NS(=O)(=O)c1ccc(NC(=O)COC(=O)CC2Sc3ccccc3NC2=O)cc1 (configuration not stated)	1	/	36	5	-1	/	/	/
COc1ccc(NC(=S)N2CCN(C/C=C/c3ccccc3)CC2)cc1	0	-1	1	9.3*	-1	3	-1	-1
COc1ccc(/C=C(\NC(=O)c2ccc([N+](=O)[O-])cc2)C(=O)NCCCN2CCOCC2)cc1	-2	0	-11	0	-1	/	/	/
CC(=O)Nc1cc2c(nc1C)nc(C)n2Cc1ccc(Br)cc1	-5	17	5	18*	-1	-1	22*	-4	GFP quench dose=>68
CC12CCC(=O)N1C(C(=O)Nc1nnc(SCc3ccccc3F)s1)CS2 (configuration not stated)	-3	-4	1	32*	-1	-3	52*	-1	GFP quench dose=>68
CN(CCc1ccccc1)C(=O)c1ccc(NC(=O)Cc2ccc(NC(=O)C3CCCN(C(=O)c4ccccc4)C3)cc2)cc1 (configuration not stated)	/	/	18	-3	/	/	/	/
Cc1ccc(-c2nnc(-n3ncc(C#N)c3N)c3ccccc23)cc1C	-2	-5	32	9.3*	-1	0	-1	-1
O=C(CSc1nc2[nH]ncc2c(=O)[nH]1)Nc1ccccc1F	-1	-4	-2	3	0	-3	/	/
Cc1nc(N/N=C/c2ccc(O)cc2O)cc(N2CCOCC2)n1	/	11	-12	36*	/	-2	44*	-2	GFP quench dose=>68
